ChEMBL document CHEMBL1221204, “Spliceostatin A targets SF3b and inhibits both splicing and nuclear retention of pre-mRNA” (Nat Chem Biol, 2007)
Calls of active or inactive are those of the source. No cut-off for these calls is given here.

Experiments:
[1] = Half life of the compound in culture medium by HPLC analysis; format: physicochemical
[2] = molecular target: Cyclin-dependent kinase 2 (Homo sapiens) (UniProt P24941); experiment: Induction of CDK2 in HEK293T cells transfected with FLAG-tagged truncated p27 at 190 nM by Western blot analysis; format: cell-based; conditions: HEK-293T
In short: (§1)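 HEK 293T cells were transfected with pcDNA3.1, FLAG-p27 or FLAG-p27*, or were treated with MeOH, FR901464 (20, 200 nM) or SSA (190 nM). CDK2 was immunoprecipitated and its kinase activity read by autoradiography with histone H1 and (gamma-32P)ATP. Associated proteins were detected by western blotting.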

HeLa [3] = experiment: Induction of truncated p27 expression in SAP155-targeting siRNA-transfected human HeLa cells; format: functional, cell-based
In short: (§2)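 HeLa cells transfected with siRNA against SAP155, SAP145 or SAP130 using DharmaFECT 1. Knockdown and the truncated p27* form detected by western blotting of cell extracts.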

HEK-293T [4] = experiment: Induction of intron translation of Myc-tagged p27 gene in HEK293T cells at 100 ng/ml for 14 hrs by Western blotting; format: functional, cell-based; conditions: Homo sapiens
In short: (§3)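 HEK 293T cells transfected (Lipofectamine 2000) with the p27-int-HA reporter. Correct splicing yields p27-Myc; translated intron yields p27*-HA. Cells treated with or without SSA at 100 ng ml-1 for 14 h. Myc- and HA-tagged products detected by western blotting.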

[5] = molecular target: T1, Splicing factor 3B subunit 3 (Homo sapiens) (UniProt Q15393); experiment: Binding affinity to SAP130 in human HeLa cells assessed as inhibition of beta-tubulin mRNA splicing at 100 ng/ml after 6 hrs by RT-PCR analysis; format: cell-based
T1 sequence (whole entry): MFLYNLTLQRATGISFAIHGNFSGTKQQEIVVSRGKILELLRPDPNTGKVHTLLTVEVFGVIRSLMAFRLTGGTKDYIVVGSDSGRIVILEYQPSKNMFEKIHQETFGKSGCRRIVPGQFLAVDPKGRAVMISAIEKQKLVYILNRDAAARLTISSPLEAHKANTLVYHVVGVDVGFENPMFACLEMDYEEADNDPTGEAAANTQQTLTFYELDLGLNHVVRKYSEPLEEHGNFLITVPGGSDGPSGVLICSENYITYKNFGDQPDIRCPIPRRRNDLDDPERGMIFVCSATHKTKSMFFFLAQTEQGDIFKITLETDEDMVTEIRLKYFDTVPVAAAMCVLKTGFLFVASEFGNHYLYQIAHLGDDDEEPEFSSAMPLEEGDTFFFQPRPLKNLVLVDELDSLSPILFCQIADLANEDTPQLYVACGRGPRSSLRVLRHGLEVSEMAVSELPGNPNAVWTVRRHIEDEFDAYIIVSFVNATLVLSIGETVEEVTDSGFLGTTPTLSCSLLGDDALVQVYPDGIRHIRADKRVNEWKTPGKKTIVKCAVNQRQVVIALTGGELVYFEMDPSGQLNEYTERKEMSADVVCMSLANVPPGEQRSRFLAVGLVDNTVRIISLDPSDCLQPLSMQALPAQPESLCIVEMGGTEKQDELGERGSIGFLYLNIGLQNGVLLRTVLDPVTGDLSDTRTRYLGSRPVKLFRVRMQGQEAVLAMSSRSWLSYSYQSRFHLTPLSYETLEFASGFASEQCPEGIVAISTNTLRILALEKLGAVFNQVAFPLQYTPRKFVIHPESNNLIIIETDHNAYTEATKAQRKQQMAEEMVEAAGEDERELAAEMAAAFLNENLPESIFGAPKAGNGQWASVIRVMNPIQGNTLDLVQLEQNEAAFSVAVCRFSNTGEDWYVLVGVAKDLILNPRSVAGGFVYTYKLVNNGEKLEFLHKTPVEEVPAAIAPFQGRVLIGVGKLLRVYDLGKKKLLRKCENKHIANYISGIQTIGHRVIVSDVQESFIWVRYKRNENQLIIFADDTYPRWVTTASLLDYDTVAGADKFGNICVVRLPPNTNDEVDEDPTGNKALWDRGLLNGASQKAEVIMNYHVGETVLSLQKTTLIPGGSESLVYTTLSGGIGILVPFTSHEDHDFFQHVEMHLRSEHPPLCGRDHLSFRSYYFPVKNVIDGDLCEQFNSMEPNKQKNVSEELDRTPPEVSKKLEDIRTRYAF
In short: (§4)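 HeLa cells treated 6 h with 100 ng ml-1 SSA or methanol. Total RNA isolated with TRIzol and reverse transcribed with M-MLV reverse transcriptase. PCR primers designed to detect intron-containing transcripts.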

[6] = molecular target: T1, Splicing factor 3B subunit 3 (Homo sapiens); experiment: Binding affinity to SAP130 in human HeLa cells assessed as inhibition of FLAG-tagged beta globin splicing at 100 ng/ml after 12 hrs by RT-PCR analysis; format: cell-based
[7] = molecular target: T1, Splicing factor 3B subunit 3 (Homo sapiens); experiment: Binding affinity to SAP130 in human HeLa cells assessed as inhibition of p27 pre-mRNA splicing between exon 1 and intron 2 at […] after 12 hrs by RT-PCR analysis; format: cell-based
HeLa [8] = experiment: Induction of subcellular localization of SAP155 in SAP155-targeting siRNA-transfected human HeLa cells after 3 days; format: functional, cell-based
HeLa [9] = experiment: Induction of truncated p27 expression in SAP145-targeting siRNA-transfected human HeLa cells; format: functional, cell-based; in short: as §2
[10] = tested on: SF3B1/SF3B2/SF3B3 (Homo sapiens); experiment: Displacement of Ac-SSA from SF3b SAP155/SAP145/SAP130 complex in human HeLa cells by competition binding assay
[11] = molecular target: T1, Splicing factor 3B subunit 3 (Homo sapiens); experiment: Binding affinity to SAP130 assessed as inhibition of radio labeled IgM pre-mRNA splicing after 1 hr by autoradiography
In short: (§5)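 32P-labelled, m7G-capped in vitro-transcribed pre-mRNA substrate; beta-globin (exon 1 177 nt, intron 130 nt, exon 2 148 nt) or IgM (exon C3 154 nt, intron 107 nt, exon C4 119 nt). HeLa nuclear extract preincubated with SSA (19, 58, 95, 190 nM) or methanol for 1 h at 4 °C. Splicing then run 90 min at 30 °C in 20 µl. RNA resolved on denaturing urea-PAGE; autoradiography.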

[12] = molecular target: T1, Splicing factor 3B subunit 3 (Homo sapiens); experiment: Binding affinity to SAP130 in human HeLa cells assessed as inhibition of p27 mRNA splicing at 100 ng/ml after 6 hrs by RT-PCR analysis; format: cell-based; in short: as §4
[13] = molecular target: T1, Splicing factor 3B subunit 3 (Homo sapiens); experiment: Binding affinity to SAP130 in human HeLa cells assessed as inhibition of IkappaBalpha pre-mRNA splicing between exon 1 and exon 4 at […] after 12 hrs by RT-PCR analysis; format: cell-based
HeLa [14] = experiment: Induction of subcellular localization of poly(A) RNA in human HeLa cells at 100 ng/ml after 3 hrs using digoxigenin-labeled oligo-Dt probe; format: functional, cell-based
In short: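 HeLa cells treated with SSA (100 ng ml-1, 3 h) or MeOH. Fixed in 3% formaldehyde 15 min; permeabilized with 0.5% Triton X-100 on ice. Hybridized at 42 °C with 3'-digoxigenin oligo-dT in 2× SSC, 20% formamide, 1 mg ml-1 tRNA, 10% dextran sulfate. Washed; detected with anti-digoxigenin then FITC anti-mouse IgG.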

[15] = molecular target: Cyclin-dependent kinase 2 (Homo sapiens) (UniProt P24941); experiment: Induction of CDK2 in HEK293T cells transfected with FLAG-tagged p27 at 190 nM by Western blot analysis; format: cell-based; conditions: HEK-293T; in short: as §1
HeLa [16] = experiment: Induction of truncated p27 expression in SAP130-targeting siRNA-transfected human HeLa cells; format: functional, cell-based; in short: as §2
[17] = molecular target: T1, Splicing factor 3B subunit 3 (Homo sapiens); experiment: Binding affinity to SAP130 in human HeLa cells assessed as inhibition of p27 pre-mRNA splicing between exon 1 and exon 2 at […] after 12 hrs by RT-PCR analysis; format: cell-based
HeLa [18] = experiment: Induction of subcellular localization of SAP145 in SAP145-targeting siRNA-transfected human HeLa cells after 3 days; format: functional, cell-based
HEK-293T [19] = experiment: Induction of intron translation of HA-tagged truncated p27 gene in HEK293T cells at 100 ng/ml for 14 hrs; format: functional, cell-based; conditions: Homo sapiens; in short: as §3
HeLa [20] = experiment: Induction of beta-tubulin expression in human HeLa cells at 100 ng/ml after 14 hrs by Western blotting; format: functional, cell-based
[21] = molecular target: T1, Splicing factor 3B subunit 3 (Homo sapiens); experiment: Binding affinity to SAP130 assessed as inhibition of radio labeled beta-globin pre-mRNA splicing after 1 hr by autoradiography; in short: as §5
HeLa [22] = experiment: Induction of beta-actin expression in human HeLa cells at 100 ng/ml after 14 hrs by Western blotting; format: functional, cell-based
HeLa [23] = experiment: Induction of subcellular localization of SC35 in human HeLa cells at 100 ng/ml after 3 hrs; format: functional, cell-based
In short: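 HeLa cells treated with SSA (100 ng ml-1, 3 h) or MeOH. Fixed in 3% formaldehyde, permeabilized with 1% Triton X-100, blocked with 5% FBS-PBS. Stained with anti-SC35 and an Alexa 488 anti-mouse secondary; fluorescence microscopy at 100×.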

[24] = molecular target: T1, Splicing factor 3B subunit 3 (Homo sapiens); experiment: Binding affinity to SAP130 in human HeLa cells assessed as inhibition of beta-actin mRNA splicing at 100 ng/ml after 6 hrs by RT-PCR analysis; format: cell-based; in short: as §4
HeLa [25] = experiment: Induction of p21 expression in human HeLa cells at 1 uM after 24 hrs by Western blotting; format: functional, cell-based
In short: (§6)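 HeLa S3 cells were grown in DMEM with 10% heat-inactivated FBS and treated for 24 h. Cells were sonicated in ice-cold pH 7.5 HEPES IP buffer with protease inhibitors. Extracts were separated by SDS-PAGE, blotted to PVDF and probed with anti-p16, anti-p21 and anti-p27 antibodies, with chemiluminescent detection.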

HeLa [26] = experiment: Induction of p27 expression in human HeLa cells at 1 uM after 24 hrs by Western blotting; format: functional, cell-based; in short: as §6
HeLa [27] = experiment: Induction of p16 expression in human HeLa cells at 1 uM after 24 hrs by Western blotting; format: functional, cell-based; in short: as §6

Question: Which half-life [1] does the source give for `CO[C@]1(C)C[C@@]2(CO2)[C@H](O)[C@@H](/C=C/C(C)=C/C[C@@H]2O[C@H](C)[C@H](NC(=O)/C=C\[C@H](C)OC(C)=O)C[C@@H]2C)O1` here?
Answer: The half-life was 6 min.

Question: And the Activity [2]?
Answer: Its Activity is “inactive”.

Question: And the Activity (HeLa [3])?
Answer: Its Activity is “Active”.

Question: What about the Activity (HEK-293T [4]) of the same compound?
Answer: The Activity was “Active”.

Question: What about the inhibition [5] of the same compound?
Answer: Its inhibition is “Active”.

Question: And the Activity [6]?
Answer: The Activity was “Active”.

Question: What about the Activity [7] of the same compound?
Answer: Its Activity is “Active”.

Question: What about the Activity (HeLa [8]) of the same compound?
Answer: Its Activity is “Active”.

Question: And the Activity (HeLa [9])?
Answer: The Activity was “Active”.

Question: And the Activity [10]?
Answer: Its Activity is “Active”.

Question: And the inhibition [11]?
Answer: The inhibition was “Active”.

Question: And the inhibition [12]?
Answer: Its inhibition is “Active”.

Question: And the Activity [13]?
Answer: The Activity was “Active”.

Question: And the Activity (HeLa [14])?
Answer: Its Activity is “Active”.

Question: What about the Activity [15] of the same compound?
Answer: The Activity was “inactive”.

Question: And the Activity (HeLa [16])?
Answer: Its Activity is “Active”.

Question: What about the Activity [17] of the same compound?
Answer: Its Activity is “Active”.

Question: And the Activity (HeLa [18])?
Answer: The Activity was “Active”.

Question: And the Activity (HEK-293T [19])?
Answer: Its Activity is “Active”.

Question: And the Activity (HeLa [20])?
Answer: The Activity was “Active”.

Question: What about the Activity [21] of the same compound?
Answer: The Activity was “Dose-dependent effect”.

Question: And the Activity (HeLa [22])?
Answer: Its Activity is “Active”.

Question: And the Activity (HeLa [23])?
Answer: Its Activity is “Active”.

Question: What about the inhibition [24] of the same compound?
Answer: The inhibition was “Active”.

Question: What does the source list for `CC(/C=C/C(=O)NO)=C\[C@@H](C)C(=O)c1ccc(N(C)C)cc1`?
Answer: Activity (HeLa [25]): Active; Activity (HeLa [26]): Active; Activity (HeLa [27]): Active
